Reference: ChEMBL document CHEMBL3526002, “Tissue distribution and identification of radioactivity components at elimination phase after oral administration of [¹⁴C]CS-1036, an α-amylase inhibitor, to rats” (Drug Metab Dispos, 2013)

Assays:
Settings in all cases: in vivo; call rule not given here
[1] = Drug uptake in albino F344/DuCrlCrlj rat bone marrow assessed as ng equivalent of CS-1036 at 5 mg/kg, po after 336 hrs by liquid scintillation counting; assay type: ADME, organism-based; parameters: dose 5 mg/kg, dosed compound name [14C]CS-1036, route oral
Kidney [2] = assay: Drug uptake in albino F344/DuCrlCrlj rat kidney at 5 mg/kg, po after 336 hrs by liquid scintillation counting; assay type: ADME, organism-based; parameters: dose 5 mg/kg, dosed compound name [14C]CS-1036, route oral
Heart [3] = assay: Drug uptake in albino F344/DuCrlCrlj rat heart assessed as ng equivalent of CS-1036 at 5 mg/kg, po after 1 hr by liquid scintillation counting; assay type: ADME, organism-based; parameters: dose 5 mg/kg, dosed compound name [14C]CS-1036, route oral
Blood = assay: Drug uptake in albino F344/DuCrlCrlj rat blood at 5 mg/kg, po after 24 hrs by liquid scintillation counting; assay type: ADME, organism-based; parameters: dose 5 mg/kg, dosed compound name [14C]CS-1036, route oral
Outline: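 Male F344/DuCrlCrlj rats (159–167 g; n = 3 per time point) received a single oral dose of [14C]CS-1036 at 5 mg/kg. Blood was taken from the abdominal aorta at 1, 4, 8, 24, 72, 168 and 336 h. Radioactivity was counted by LSC with external-standard efficiency correction. Results were converted to ng equivalent of CS-1036/ml using specific activity and sample volume, and reported as mean + S.D.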

Plasma [4] = assay: Drug uptake in albino F344/DuCrlCrlj rat plasma at 10 mg/kg, po after 8 to 72 hrs by liquid scintillation counting; assay type: ADME, organism-based; parameters: dose 10 mg/kg, dosed compound name [14C]CS-1036, route oral
Adrenal gland [5] = assay: Drug uptake in albino F344/DuCrlCrlj rat adrenal gland assessed as ng equivalent of CS-1036 at 5 mg/kg, po after 8 hrs by liquid scintillation counting; assay type: ADME, organism-based; parameters: dose 5 mg/kg, dosed compound name [14C]CS-1036, route oral
Small intestine = assay: Drug uptake in albino F344/DuCrlCrlj rat small intestine assessed as ng equivalent of CS-1036 at 5 mg/kg, po after 1 hr by liquid scintillation counting; assay type: ADME, organism-based; parameters: dose 5 mg/kg, dosed compound name [14C]CS-1036, route oral
[6] = Drug uptake in albino F344/DuCrlCrlj rat skeletal muscle assessed as ng equivalent of CS-1036 at 5 mg/kg, po after 168 hrs by liquid scintillation counting; assay type: ADME, organism-based, Muscle tissue; parameters: dose 5 mg/kg, dosed compound name [14C]CS-1036, route oral
Liver [7] = assay: Drug uptake in albino F344/DuCrlCrlj rat liver assessed as ng equivalent of CS-1036 at 5 mg/kg, po after 72 hrs by liquid scintillation counting; assay type: ADME, organism-based; parameters: dose 5 mg/kg, dosed compound name [14C]CS-1036, route oral
Spleen = assay: Drug uptake in albino F344/DuCrlCrlj rat spleen assessed as ng equivalent of CS-1036 at 5 mg/kg, po after 4 hrs by liquid scintillation counting; assay type: ADME, organism-based; parameters: dose 5 mg/kg, dosed compound name [14C]CS-1036, route oral
Liver [8] = assay: Drug uptake in albino F344/DuCrlCrlj rat liver at 5 mg/kg, po after 336 hrs by liquid scintillation counting; assay type: ADME, organism-based; parameters: dose 5 mg/kg, dosed compound name [14C]CS-1036, route oral
[9] = Drug uptake in albino F344/DuCrlCrlj rat trachea at 5 mg/kg, po after 4 hrs by liquid scintillation counting; assay type: ADME, organism-based; parameters: dose 5 mg/kg, dosed compound name [14C]CS-1036, route oral
Heart [10] = assay: Drug uptake in albino F344/DuCrlCrlj rat heart assessed as ng equivalent of CS-1036 at 5 mg/kg, po after 24 hrs by liquid scintillation counting; assay type: ADME, organism-based; parameters: dose 5 mg/kg, dosed compound name [14C]CS-1036, route oral
[11] = Drug uptake in albino F344/DuCrlCrlj rat epididymis at 5 mg/kg, po after 168 hrs by liquid scintillation counting; assay type: ADME, organism-based; parameters: dose 5 mg/kg, dosed compound name [14C]CS-1036, route oral
Stomach [12] = assay: Drug uptake in albino F344/DuCrlCrlj rat stomach at 5 mg/kg, po after 336 hrs by liquid scintillation counting; assay type: ADME, organism-based; parameters: dose 5 mg/kg, dosed compound name [14C]CS-1036, route oral
Plasma [13] = assay: Drug uptake in albino F344/DuCrlCrlj rat plasma at 5 mg/kg, po after 1 hr by liquid scintillation counting; assay type: ADME, organism-based; parameters: dose 5 mg/kg, dosed compound name [14C]CS-1036, route oral
Adrenal gland [14] = assay: Drug uptake in albino F344/DuCrlCrlj rat adrenal gland at 5 mg/kg, po after 168 hrs by liquid scintillation counting; assay type: ADME, organism-based; parameters: dose 5 mg/kg, dosed compound name [14C]CS-1036, route oral
Liver [15] = assay: Drug uptake in albino F344/DuCrlCrlj rat liver assessed as ng equivalent of CS-1036 at 5 mg/kg, po after 336 hrs by liquid scintillation counting; assay type: ADME, organism-based; parameters: dose 5 mg/kg, dosed compound name [14C]CS-1036, route oral
Cerebrum = assay: Drug uptake in albino F344/DuCrlCrlj rat cerebrum at 5 mg/kg, po after 168 hrs by liquid scintillation counting; assay type: ADME, organism-based; parameters: dose 5 mg/kg, dosed compound name [14C]CS-1036, route oral
Outline: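 Single oral [14C]CS-1036 at 5 mg/kg was given to male rats (159–167 g; n = 3). Cerebrum was collected after aortic bleeding at 1, 4, 8, 24, 72, 168 or 336 h, weighed, and homogenized in 2 volumes of saline. A 0.5 ml aliquot was solubilized in Soluene-350 and counted by LSC with external-standard correction. Results are in ng equivalent/g tissue from specific activity and sample weight.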

Stomach [16] = assay: Drug uptake in albino F344/DuCrlCrlj rat stomach assessed as ng equivalent of CS-1036 at 5 mg/kg, po after 168 hrs by liquid scintillation counting; assay type: ADME, organism-based; parameters: dose 5 mg/kg, dosed compound name [14C]CS-1036, route oral
Kidney [17] = assay: Drug uptake in albino F344/DuCrlCrlj rat kidney assessed as ng equivalent of CS-1036 at 5 mg/kg, po after 72 hrs by liquid scintillation counting; assay type: ADME, organism-based; parameters: dose 5 mg/kg, dosed compound name [14C]CS-1036, route oral
[18] = Drug uptake in albino F344/DuCrlCrlj rat brown fat at 5 mg/kg, po after 24 hrs by liquid scintillation counting; assay type: ADME, organism-based, Brown adipose tissue; parameters: dose 5 mg/kg, dosed compound name [14C]CS-1036, route oral
[19] = Drug uptake in albino F344/DuCrlCrlj rat trachea assessed as ng equivalent of CS-1036 at 5 mg/kg, po after 24 hrs by liquid scintillation counting; assay type: ADME, organism-based; parameters: dose 5 mg/kg, dosed compound name [14C]CS-1036, route oral
Adrenal gland [20] = assay: Drug uptake in albino F344/DuCrlCrlj rat adrenal gland assessed as ng equivalent of CS-1036 at 5 mg/kg, po after 336 hrs by liquid scintillation counting; assay type: ADME, organism-based; parameters: dose 5 mg/kg, dosed compound name [14C]CS-1036, route oral
[21] = Drug uptake in albino F344/DuCrlCrlj rat epididymis assessed as ng equivalent of CS-1036 at 5 mg/kg, po after 168 hrs by liquid scintillation counting; assay type: ADME, organism-based; parameters: dose 5 mg/kg, dosed compound name [14C]CS-1036, route oral
Large intestine = assay: Drug uptake in albino F344/DuCrlCrlj rat large intestine at 5 mg/kg, po after 72 hrs by liquid scintillation counting; assay type: ADME, organism-based; parameters: dose 5 mg/kg, dosed compound name [14C]CS-1036, route oral
[22] = Drug uptake in albino F344/DuCrlCrlj rat trachea assessed as ng equivalent of CS-1036 at 5 mg/kg, po after 168 hrs by liquid scintillation counting; assay type: ADME, organism-based; parameters: dose 5 mg/kg, dosed compound name [14C]CS-1036, route oral
Plasma [23] = assay: Drug metabolism in albino F344/DuCrlCrlj rat plasma assessed as (2R,3R,4R)-2-(hydroxymethyl)pyrrolidine-3,4-diol formation at 10 mg/kg, po after 8 to 72 hrs by liquid scintillation counting; assay type: ADME, organism-based; parameters: dose 10 mg/kg, dosed compound name [14C]CS-1036, route oral
Zone of skin = assay: Drug uptake in albino F344/DuCrlCrlj rat skin at 5 mg/kg, po after 8 hrs by liquid scintillation counting; assay type: ADME, organism-based; parameters: dose 5 mg/kg, dosed compound name [14C]CS-1036, route oral
Thymus = assay: Drug uptake in albino F344/DuCrlCrlj rat thymus at 5 mg/kg, po after 4 hrs by liquid scintillation counting; assay type: ADME, organism-based; parameters: dose 5 mg/kg, dosed compound name [14C]CS-1036, route oral
[24] = Drug uptake in albino F344/DuCrlCrlj rat skeletal muscle at 5 mg/kg, po after 24 hrs by liquid scintillation counting; assay type: ADME, organism-based, Muscle tissue; parameters: dose 5 mg/kg, dosed compound name [14C]CS-1036, route oral
Aorta = assay: Drug uptake in albino F344/DuCrlCrlj rat aorta assessed as ng equivalent of CS-1036 at 5 mg/kg, po after 72 hrs by liquid scintillation counting; assay type: ADME, organism-based; parameters: dose 5 mg/kg, dosed compound name [14C]CS-1036, route oral
Plasma [25] = assay: Drug uptake in albino F344/DuCrlCrlj rat plasma assessed as ng equivalent of CS-1036 at 5 mg/kg, po after 24 hrs by liquid scintillation counting; assay type: ADME, organism-based; parameters: dose 5 mg/kg, dosed compound name [14C]CS-1036, route oral
Stomach [26] = assay: Drug uptake in albino F344/DuCrlCrlj rat stomach assessed as ng equivalent of CS-1036 at 5 mg/kg, po after 1 hr by liquid scintillation counting; assay type: ADME, organism-based; parameters: dose 5 mg/kg, dosed compound name [14C]CS-1036, route oral
[27] = Drug uptake in albino F344/DuCrlCrlj rat bone marrow at 5 mg/kg, po after 24 hrs by liquid scintillation counting; assay type: ADME, organism-based; parameters: dose 5 mg/kg, dosed compound name [14C]CS-1036, route oral

## C[C@H]1O[C@@H](O[C@H]2[C@H](O)[C@@H](O)[C@@H](O[14C@H]3[14C@H](O)[14CH2]N[14C@@H]3[14CH2]O)O[C@@H]2CO)[C@H](O)[C@@H](O)[C@@H]1O
[1]
  Radiolabel recovery: 11.4 ngequiv/g
Kidney [2]
  Radiolabel recovery: 12 ngequiv/g
Heart [3]
  Radiolabel recovery: 1.1 ngequiv/g
Blood
  Radiolabel recovery: 35.7 ngequiv/ml
Plasma [4]
  Drug uptake: Active
Adrenal gland [5]
  Radiolabel recovery: 66.9 ngequiv/g
Small intestine
  Radiolabel recovery: 86500 ngequiv/g
[6]
  Radiolabel recovery: 4.5 ngequiv/g
Liver [7]
  Radiolabel recovery: 629 ngequiv/g
Spleen
  Radiolabel recovery: 6.3 ngequiv/g
Liver [8]
  Radiolabel recovery: 7.76 ngequiv/g
[9]
  Radiolabel recovery: 31.1 ngequiv/g
Heart [10]
  Radiolabel recovery: 4.4 ngequiv/g
[11]
  Radiolabel recovery: 18.5 ngequiv/g
Stomach [12]
  Radiolabel recovery: 11.9 ngequiv/g
Plasma [13]
  Radiolabel recovery: 90.6 ngequiv/ml
Adrenal gland [14]
  Radiolabel recovery: 78.9 ngequiv/g
Liver [15]
  Radiolabel recovery: 2.66 ngequiv/g
Cerebrum
  Radiolabel recovery: 6.2 ngequiv/g
Stomach [16]
  Radiolabel recovery: 11.2 ngequiv/g
Kidney [17]
  Radiolabel recovery: 29.7 ngequiv/g
[18]
  Radiolabel recovery: 200 ngequiv/g
[19]
  Radiolabel recovery: 7.1 ngequiv/g
Adrenal gland [20]
  Radiolabel recovery: 8.2 ngequiv/g
[21]
  Radiolabel recovery: 8.2 ngequiv/g
Large intestine
  Radiolabel recovery: 65.1 ngequiv/g
[22]
  Radiolabel recovery: 10.4 ngequiv/g
Plasma [23]
  Drug metabolism: metabolite_detected
Zone of skin
  Radiolabel recovery: 60.3 ngequiv/g
Thymus
  Radiolabel recovery: 22 ngequiv/g
[24]
  Radiolabel recovery: 34.4 ngequiv/g
Aorta
  Radiolabel recovery: 16.1 ngequiv/g
Plasma [25]
  Radiolabel recovery: 6.1 ngequiv/ml
Stomach [26]
  Radiolabel recovery: 640 ngequiv/g
[27]
  Radiolabel recovery: 116 ngequiv/g
